Scp1 inh = inhibitors of human Scp-1 phosphatase; inhibition, % at 20 µM; Recombinant Scp1, phosphopeptide, malachite green phosphate absorbance; 0.88% of 340,000 active; Q9GZU7;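 active means inhibition above about 50% at 20 µM, limit read from the data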
Target sequence (Q9GZU7 76-261 limits assumed): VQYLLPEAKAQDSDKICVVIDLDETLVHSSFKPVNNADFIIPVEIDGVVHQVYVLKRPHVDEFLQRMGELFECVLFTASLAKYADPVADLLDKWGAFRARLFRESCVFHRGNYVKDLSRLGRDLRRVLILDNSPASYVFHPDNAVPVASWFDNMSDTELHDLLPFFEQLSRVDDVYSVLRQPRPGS
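Test system – truncated SCP-1 phosphatase (76-261aa) · Reagent – Phosphorylated 17-residue peptide substrate · Incubation – 45 min room-temperature reaction, 5 min colour, 30 min stabiliser · Detection – colorimetric phosphate reagent with accelerator and stabiliser, absorbance at 630 nm · Measure – % inhibition at 20 µM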
DNMT1 block = blocks human DNA methyltransferase DNMT1 | 0.83% of 360,000 active | inhibition (reported as % activation of signal), % at 10 µM | P26358 | DNMT1 molecular beacon, Hinp1I cleavage, fluorescence; in the data active means inhibition above about 50%
STEP inh = inhibitors of human striatal-enriched phosphatase STEP. 0.25% of 360,000 active. recombinant STEP, OMFP fluorogenic substrate, fluorescence. inhibition, % at 20 µM. P54829;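 active means inhibition at 20 µM, scaled per plate between control wells, above about 37%, limit read from the data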
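Test system: STEP tyrosine phosphatase / Reagent: OMFP at 25 µM / Doses: 20 µM, 1% DMSO / Read-out: percent inhibition scaled to no-enzyme and uninhibited-enzyme controls, plate-pattern corrected / Detection: FITC-channel fluorescence of OMFP product / Medium: Bis-Tris buffer pH 6.0, 2.5 mM DTT, 0.005% Tween 20 / Schedule: 20 min at room temperature, dark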
SUMO1-SIM PPI = alters human SUMO1 binding to SIM partners | SUMO1 binding to a labelled peptide, TR-FRET, 1 h | inhibition, % at 20 µM | 0.33% of 360,000 active | AID 602429; in the data active means inhibition above about 37%
Target sequence (P63165 whole entry, looked up): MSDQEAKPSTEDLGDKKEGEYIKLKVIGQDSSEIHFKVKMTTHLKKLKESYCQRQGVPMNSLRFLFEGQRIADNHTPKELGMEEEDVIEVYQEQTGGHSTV
LMPTP inh = LMPTP (human) inhibition; P24666; 0.22% of 360,000 active; recombinant LMPTP-A, OMFP fluorogenic substrate, fluorescence intensity; inhibition, % at 20 µM;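 active means compounds that cut the enzyme signal by at least half of the control window in the single-dose screen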
Target sequence (P24666 whole entry, looked up): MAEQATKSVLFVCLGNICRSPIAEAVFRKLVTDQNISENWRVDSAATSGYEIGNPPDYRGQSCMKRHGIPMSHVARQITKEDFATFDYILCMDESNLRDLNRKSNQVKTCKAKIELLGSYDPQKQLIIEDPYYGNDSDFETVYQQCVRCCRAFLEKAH
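Test system: LMPTP-A phosphatase enzyme; input: 0.625 nM LMPTP-A final; reagent: OMFP substrate, 400 µM final; compound dosing: 20 µM single dose, 3% DMSO; incubation: 50 min dark incubation at room temperature; measured by: endpoint fluorescence intensity from OMFP dephosphorylation; measure: % inhibition relative to no-enzyme and uninhibited control wells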
Scp-1 conf = confirmation of human Scp-1 phosphatase inhibitors; recombinant SCP-1 catalytic domain, phosphate release, malachite green absorbance; inhibition, % at 20 µM; 61% of 2,500 active; shares compounds with Scp1 inh; AID 540281
Scp-1 MG ctr = colorimetric interference in Scp-1 counter-screen | Colorimetric interference counterscreen, malachite green absorbance 630 nm | AID 540313 | 2,500 tested, under 10 active | shares compounds with Scp1 inh | apparent inhibition (interference), % at 20 µM;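 further: compounds added after enzyme reaction finished so only phosphate colour detection is probed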
Scp-1 Tm shift = validation of human Scp-1 inhibitors by thermal shift binding; shares compounds with Scp1 inh; Recombinant SCP1, Sypro Orange thermal shift Tm; thermal shift relative to vanadate control, % at 40 µM; 25% of 1,500 active; AID 540329;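 active means substances whose mean melting-temperature shift, as a percentage of the reference inhibitor's shift, reaches about 5.3%, limit read from the data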
Hits are given with their value; – = inactive; · = no result shown. The list is not random: actives were taken first. Their share in the collection is about 1.7%.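 How the source made its calls, unless noted: active means inhibition of at least 30% at 20 µM; inactive means the rest.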

SMILES	Scp1 inh	DNMT1 block	STEP inh	SUMO1-SIM PPI	LMPTP inh	Scp-1 conf	Scp-1 MG ctr	others
O=C([C@@H]1CCCN1C(=O)c1cccs1)N1CCN(S(=O)(=O)c2cccc(F)c2)CC1	–	–	–	–	–	·	·
CO/N=C(\C(=O)N[C@@H]1C(=O)N2C(C(=O)O)=C(COC(N)=O)CS[C@H]12)c1ccco1	69.7	–	–	–	–	67.2	–	Scp-1 Tm shift=8.0
CCOC(=O)c1cnc2nc(COc3ccccc3)[nH]n2c1=O	–	–	–	–	–	·	·
Cc1ccc(S(=O)(=O)Nc2csc(C)c2C(=O)O)cc1	60.8	·	·	·	·	58.5	–	Scp-1 Tm shift=15.3
O=C1N/C(=C/c2cccn2-c2ccc(F)cc2)C(=O)N1Cc1ccccc1	–	–	–	–	–	·	·
O=C(N/N=C/c1cccnc1)c1cccc(NC(=O)c2ccc(Cl)cc2)c1	82	–	97	66	–	65	–	Scp-1 Tm shift=–
Nc1nc(SCC(=O)N2N=C3/C(=C/c4ccco4)CCCC3C2c2ccco2)n[nH]1 (centres undefined)	–	–	–	–	–	·	·
COc1ccc(CN(C)C[C@H]2OCCCC[C@H](C)Oc3ccc(NC(=O)CCC(F)(F)F)cc3C(=O)N([C@@H](C)CO)C[C@@H]2C)cc1	·	–	–	–	–	·	·
C[N+]1(CN2C(=O)C3C4C=CC(C4)C3C2=O)CCCCC1 (centres undefined)	103	–	–	–	–	89	–	Scp-1 Tm shift=–
COc1ccc(Cl)cc1NC(=O)COC(=O)C1CCCCC1	–	–	–	–	–	·	·
CC1CCN(C(=O)COC(=O)/C=C/c2ccc(Br)o2)CC1	–	–	–	–	–	·	·
CC1Sc2ccc(S(=O)(=O)CCC(=O)N3CCN(c4cccc(Cl)c4)CC3)cc2NC1=O (centres undefined)	–	–	–	–	–	·	·
N#C/C(=C\c1ccc(OCc2ccc(Br)cc2)cc1)C(=O)Nc1cccc(C(=O)O)c1	57	–	41	57	–	59	–	Scp-1 Tm shift=–
CC(=O)c1ccc(NC(=O)CSc2ccsc2[N+](=O)[O-])cc1	72	–	–	–	–	64	–	Scp-1 Tm shift=7.1
C/C(=N\NC(=O)c1ccc(Br)o1)c1cc2c(cc1NC(=O)CCC(=O)O)OCO2	–	–	–	–	–	·	·
O=C(CCNS(=O)(=O)c1ccc(Br)cc1)NC1CCCCC1	–	–	–	–	–	·	·
CON(C)S(=O)(=O)c1cccc(C(=O)Nc2ccc(S(=O)(=O)NC3=NCCCCC3)cc2)c1	–	–	–	–	–	·	·
COc1cc(/C=C(\C#N)C(=O)Nc2cccc(C(=O)O)c2)ccc1OCc1ccc(F)cc1	56	–	–	–	–	–	–
Cc1cc(=O)[nH]c(SCC(=O)Nc2ccc(C(=O)O)cc2)n1	–	–	–	–	–	·	·
CC(C)[C@H](NS(=O)(=O)c1cccc(Cl)c1)C(=O)OCC(=O)NC(=O)CN1CCCC1=O	57	–	–	–	–	42	–	Scp-1 Tm shift=–
Cc1cccc(C)c1NC(=O)CN(C)C(=O)c1ccc2nc[nH]c2c1	50	–	–	–	–	55	–	Scp-1 Tm shift=–
CCN(CC)S(=O)(=O)c1ccc(C(=O)OCC(=O)NCc2ccco2)cc1	55	–	–	–	–	47	–	Scp-1 Tm shift=–
Cc1ccsc1/C=C1/C(=O)NN(c2ccccc2)C1=O	–	–	–	–	–	·	·
Cc1ccc(S(=O)(=O)N2C[C@@H]3[C@H]4CC[C@H](C4)[C@@H]3[C@@H](C)[C@@H]2c2ccn([Si](C(C)C)(C(C)C)C(C)C)c2)cc1	–	–	–	–	–	·	·
Cc1cccc(OCCC(=O)Nc2ccc(N3CCOCC3)cc2N2CCOCC2)c1	–	–	–	–	–	·	·
O=C(COC(=O)Cc1ccc(Br)cc1)NC1CCCC1	–	–	–	–	–	·	·
COc1ccc(S(=O)(=O)N2CCN(C(=O)c3ccc([N+](=O)[O-])o3)CC2)cc1	50.9	–	–	–	–	42.1	–	Scp-1 Tm shift=–
COc1ccccc1N1CCN(C(=O)c2cc3c(s2)CCC3)CC1	85	–	–	–	–	–	–

Assay outcomes (PubChem BioAssay)
